Our source for the EC50, CC50 and IC50 values is ChEMBL document CHEMBL1138446, “The design, synthesis, and antiviral activity of monofluoro and difluoro analogues of 4'-azidocytidine against hepatitis C virus replication: the discovery of 4'-azido-2'-deoxy-2'-fluorocytidine and 4'-azido-2'-dideoxy-2',2'-difluorocytidine” (J Med Chem, 2009).

The subject of one data set is Hepatitis C virus. Put plainly: Antiviral activity against HCV 1b infected in human 2209-23 cells by replicon assay. The class given is functional, organism-based, Hepacivirus hominis.
Data set [1] in a line: Cytotoxicity against human 2209-23 cells assessed as cell viability by WST-1 assay. The class given is cell-based. The essentials: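 Viability of the same 2209-23 replicon cells was measured by the WST-1 assay. Values are reported as CC50.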
Data set [2] is described as follows: Antiproliferative activity against human 2209-23 cells assessed as [3H]thymidine incorporation by scintillation proximity assay. The class given is cell-based. The gist of the method:
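Proliferation of the GT-1b stable replicon line 2209-23 was measured as tritiated thymidine incorporation into cellular DNA by scintillation proximity assay. Values are reported as IC50.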

Data set [3] in a line: Inhibition of HCV NS5B polymerase-mediated RNA synthesis. More on the design: species or system Hepacivirus hominis.

pEC50, pIC50: −log10 of the molar value. Where only a bound is given, the exact number is not on record here.

In the data set with Hepatitis C virus, `[N-]=[N+]=N[C@]1(CO)O[C@@H](n2ccc(N)nc2=O)[C@H](O)[C@@H]1F` gave a pEC50 of less than 4.00. The cytotoxic concentration (CC50) in data set [1] was more than 100 µM.

In the data set with Hepatitis C virus, `[N-]=[N+]=N[C@]1(CO)O[C@@H](n2ccc(N)nc2=O)[C@H](F)[C@@H]1O` had a pEC50 of 5.40. Further, in data set [1], the half-maximal cytotoxic concentration (CC50) was more than 100 µM. The pIC50 in data set [2] is less than 4.00.

Compound `[N-]=[N+]=N[C@]1(CO)O[C@@H](n2ccc(N)nc2=O)[C@H](O)[C@H]1F` had a pEC50 in the data set with Hepatitis C virus of less than 4.00. Also, the CC50 in data set [1] is more than 100 µM.

With `[N-]=[N+]=N[C@]1(CO)O[C@@H](n2ccc(N)nc2=O)C(F)(F)[C@@H]1O`, the pEC50 in the data set on Hepatitis C virus is 7.18. For the same compound, the CC50 in data set [1] is more than 100 µM.

`Nc1ccn([C@@H]2O[C@H](CO)[C@@H](O)[C@@H]2F)c(=O)n1` gave a pEC50 with Hepatitis C virus of 6.94. For the same compound, the CC50 in data set [1] was more than 100 µM. In addition, the pIC50 in data set [2] is 6.76.

The compound `[N-]=[N+]=N[C@]1(CO)O[C@@H](n2ccc(N)nc2=O)[C@@H](O)[C@@H]1O` showed a pEC50 in the data set on Hepatitis C virus of 6.77. The 50% cytotoxic concentration (CC50) in data set [1] was more than 1000 µM. For the same compound, the pIC50 in data set [2] was less than 4.00.

On to `[N-]=[N+]=N[C@]1(CO)O[C@@H](n2ccc(N)nc2=O)[C@H](O)[C@@H]1O` [4'-AZIDOCYTIDINE], for which the pEC50 (in data set [3]; with Hepatitis C virus) was 5.89 each time. Also, the CC50 in data set [1] is more than 2000 µM. In addition, the pIC50 in data set [2] is less than 4.00.

With `[N-]=[N+]=N[C@]1(CO)O[C@@H](n2ccc(N)nc2=O)[C@@H](F)[C@@H]1O` [RO-0622], the pEC50 with Hepatitis C virus was 7.62. Also, in data set [1], the CC50 is more than 100 µM. Also, in data set [2], the pIC50 was less than 4.00.
